Screens from PubChem BioAssay.
Shown are actives, neighbours in structure and some others; about 2.8% of the full set was active somewhere.
NPY2 pot ag – NPY-Y2 potentiators or agonists, primary screen, cell-based. Neuropeptide Y receptor type 2 (Homo sapiens), P49146. cells expressing NPY-Y2, potentiator/agonist read-out. activation, % at 3.6 µM. hit rate 0.45% among 220,000. AID 1359, 2008; in the data active = activation above about 27%;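 note: cells stimulated with NPY near EC25 plus isoproterenol at EC100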
Target sequence (P49146 whole entry, looked up): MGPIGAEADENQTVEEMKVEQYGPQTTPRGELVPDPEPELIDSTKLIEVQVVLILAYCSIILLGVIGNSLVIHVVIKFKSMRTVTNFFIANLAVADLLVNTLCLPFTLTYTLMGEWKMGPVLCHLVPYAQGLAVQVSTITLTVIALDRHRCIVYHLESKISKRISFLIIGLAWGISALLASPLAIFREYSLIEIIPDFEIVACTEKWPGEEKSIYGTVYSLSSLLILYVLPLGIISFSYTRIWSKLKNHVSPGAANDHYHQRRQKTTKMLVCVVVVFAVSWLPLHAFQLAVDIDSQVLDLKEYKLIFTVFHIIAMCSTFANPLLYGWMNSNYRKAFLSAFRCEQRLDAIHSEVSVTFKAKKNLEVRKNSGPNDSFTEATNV
PGE2 EP2 inh – human EP2 receptor antagonists, primary screen, TR-FRET cAMP, C6 glioma cells. hit rate 0.52% among 260,000. AID 1422, 2008. inhibition, % at 25 µM. C6 glioma cells expressing human EP2; cells stimulated with saturating PGE2. Prostaglandin E2 receptor EP2 subtype (Homo sapiens), P43116;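 active = percent inhibition above 40 after rounding to a whole number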;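 note: rat C6 glioma host cells with rolipram phosphodiesterase inhibitor present; the protocol text gives 20 µM as final concentration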
Target sequence (P43116 whole entry, looked up): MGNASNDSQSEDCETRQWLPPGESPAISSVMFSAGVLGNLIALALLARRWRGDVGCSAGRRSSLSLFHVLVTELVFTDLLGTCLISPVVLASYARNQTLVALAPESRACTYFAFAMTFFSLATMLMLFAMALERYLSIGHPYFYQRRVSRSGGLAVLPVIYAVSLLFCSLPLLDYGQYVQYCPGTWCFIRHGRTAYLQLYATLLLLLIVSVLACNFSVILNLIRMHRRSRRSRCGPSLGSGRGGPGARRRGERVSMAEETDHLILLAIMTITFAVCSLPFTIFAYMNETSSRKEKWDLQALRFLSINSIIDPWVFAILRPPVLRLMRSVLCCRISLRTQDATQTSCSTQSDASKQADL
NPY-Y1 antag – NPY-Y1 receptor antagonists, primary screen, cell-based; hit rate 1% among 200,000; inhibition, % at 3.6 µM; HEK293-CNG Y1 cells, membrane potential fluorescence; NPY at EC95, then isoproterenol;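 active = inhibition above the campaign mean inhibition of all tested compounds plus 3 SD, cut at about 20% in these data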
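material = HEK293 cells with Y1 receptor plus CNG channel | also added = NPY 25 nM then isoproterenol 1 µM plus Ro 20-1724 25 µM | schedule = dye 3 h, compound 60 min room temperature, stimulation 45 min | measured by = membrane potential fluorescence | benchmarks = high control isoproterenol alone, low control NPY with isoproterenol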
EP2 modulator – EP2 receptor modulators, cAMP readout, primary screen, cell-based, HTRF cAMP, PGE2 stimulation. Prostaglandin E2 receptor EP2 subtype (Homo sapiens), P43116. EP2-expressing cells, cAMP HTRF FRET, PGE2 co-stimulation. induction, % at 25 µM. hit rate 0.83% among 260,000;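 active = compounds whose cAMP rise, as percent of the full-agonist control response, exceeds 60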;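 note: rat C6 glioma line stably carrying human EP2 under a CMV promoter; the protocol text gives 20 µM as final concentration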
NPY-Y1 PAM-ag – NPY-Y1 receptor potentiators or agonists, primary screen, cell-based; hit rate 0.37% among 220,000; Neuropeptide Y receptor type 1 (Homo sapiens), P25929; activation, % at 3.6 µM; NPY-Y1 expressing cells, potentiator/agonist activation; in the data active = activation above about 33%, passing the limit was not always enough;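 note: cells stimulated with NPY at EC10 then isoproterenol at EC100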
NPY Y2 blocker – NPY-Y2 receptor antagonists, primary screen, cell-based; Neuropeptide Y receptor type 2 (Homo sapiens), P49146; NPY-Y2 expressing cells, antagonist mode; inhibition, % at 2.7 µM; hit rate 0.99% among 140,000; AID 793, 2007; in the data active = inhibition above about 17%
Numbers stand for hits; n = inactive; x = not tested or not shown; ! = not active in a repeat.

SMILES | NPY2 pot ag | PGE2 EP2 inh | NPY-Y1 antag | EP2 modulator | NPY-Y1 PAM-ag | NPY Y2 blocker
C=CCn1c(SCC(=O)Nc2sccc2C(N)=O)nc2ccccc2c1=O | n | n | n | n | n | n
COc1ccc(Cl)cc1NC(=O)CSc1nnc(-c2ccccc2O)n1-c1ccccc1OC | x | n | x | n | x | x
CS(=O)(=O)c1cncnc1C1CCCN(C(=O)Cc2c(F)cccc2Cl)C1 (centres undefined) | x | x | x | n | x | x
Cc1cc(O)c(-c2cc(O)c(C)cc2O)cc1O | n | 134 | x | n | n | x
C/C=C(\C)C(=O)OC1c2c(ccc3ccc(=O)oc23)OC(C)(C)C1OC(C)=O (centres undefined) | n | n | n | n | n | n
CCc1nnc2n1N=C(c1ccc(OC)cc1)CS2 | n | n | n | n | n | n
CCOC(=O)c1c(-c2ccc(C)cc2)csc1NC(=O)CC | x | n | x | 78.2 | x | x
N#CCSc1nc2ccccc2c(=O)n1CCC(=O)NC1CCCCC1 | n | n | n | n | n | n
CCOC(=O)c1c(C)nc2ccc(Cl)cc2c1-c1ccccc1 | n | n | n | n | n | n
Cc1ccc(S(=O)(=O)O/N=C2\CCCc3ccccc32)cc1 | n | n | n | n | n | n
O=C(NCc1ccc(F)cc1)c1ccc(S(=O)(=O)Nc2cccc(C(F)(F)F)c2)cc1 | 37 | n | n | n | 48 | n
CC(C)C(=O)Nc1cc(C(F)(F)F)ccc1N1CCOCC1 | n | n | n | n | n | n
O=C(Nc1nc2c(Cl)ccc(Cl)c2s1)c1ccco1 | n | 70 | n | n | n | n
Cc1nc(Sc2ccccc2)c(C#N)c(C)c1[N+](=O)[O-] | n | n | x | 61 | n | x
O=C(Nc1ccccc1N1CCOCC1)c1cccc(F)c1 | n | n | n | n | n | x
COc1ccc([C@H]2[C@H](C(=O)C(C)(C)C)N3N=Cc4ccccc4C3[C@]23N=C(c2ccccc2)OC3=O)cc1 (some centres undefined) | n | n | 27 | n | n | n
Cc1ccc2nc(-c3ccc(NC(=O)c4ccc(N)cc4)c(S(=O)(=O)O)c3)sc2c1 | x | 45.9 | x | n | x | x
O=C(Nc1nc2ccccc2o1)Nc1ccccc1Cl | x | 40.8 | x | n | x | x
CC(C)(C)NS(=O)(=O)c1ccc(NS(=O)(=O)c2ccc(F)cc2)cc1 | 90.2 | n | n | n | n | n
COc1ccc(S(=O)(=O)Nc2cccc(Cl)c2)cc1OC | 58 | n | n | n | 68 | n
O=C(Cc1ccccc1Cl)N1CCC(n2cnc3cccnc32)CC1 | x | n | x | n | x | x
Cc1ccc(S(=O)(=O)N2CCC(C(=O)Nc3nnc(-c4ccco4)s3)CC2)cc1 | 52 | 46! | n | n | 44 | n
CCOc1ccc(NC2c3ccccc3C(=O)N2Cc2ccc3c(c2)OCO3)cc1 (centres undefined) | n | n | n | n | n | n
c1cncc(-c2noc(-c3cccc4ccccc34)n2)c1 | n | n | n | n | n | n
COc1ccc(C(c2nnnn2Cc2ccc(F)cc2)N2CCN(C3CCCCC3)CC2)cc1OC (centres undefined) | x | n | x | n | x | x
SMILES | NPY2 pot ag | PGE2 EP2 inh | NPY-Y1 antag | EP2 modulator | NPY-Y1 PAM-ag | NPY Y2 blocker
Cc1ccccc1OCC(O)CN1CCCCC1 (centres undefined) | 64 | n | n | n | 89 | x
CCOC(=O)c1c(C)nc2c(c1-c1ccccc1)C(=O)c1ccccc1-2 | n | n | n | 61 | n | n
COc1ccccc1NC(=S)Nc1cccc2cnccc12 | 89 | n | n | n | 66 | n
COc1ccc(N2CCN(c3oc(COc4ccccc4Cl)nc3C#N)CC2)cc1 | n | n | 42 | n | n | 25
O=C(CCCl)N1c2ccccc2Sc2ccccc21 | x | n | x | 69.6 | x | x
COc1cc(NC(=O)c2cnc(N)s2)cc(C(=O)Nc2cccc(C(F)(F)F)c2)c1 | x | 53 | x | n | x | x
CC(C)n1c(N2CCCC2)nc2c1c(=O)n(C)c(=O)n2C | x | n | x | n | x | x
O=C(COc1ccc(F)cc1)N1c2ccccc2CCc2ccccc21 | n | n | n | n | n | n
Cc1ccc2cc(CN(CCN3CCCC3)C(=O)Nc3ccc(F)cc3)c(=O)[nH]c2c1C | n | n | 26 | n | n | n
COc1ccc(Br)cc1CN(C)CC(=O)NCCc1ccccc1 | n | n | n | n | n | x
COc1cccc(C(O)CN2CCC3(CC2)CC(O)c2cc(OC)ccc2O3)c1 (centres undefined) | x | n | x | n | x | x
COc1cc(C2Nc3cc(C)c(C)cc3NC3=C2C(=O)CC(C)(C)C3)ccc1O (centres undefined) | x | n | x | n | x | x
CC1=C(C#N)c2nc(N)c(C#N)c(C)c2/C1=C\c1cccc(Cl)c1 | x | 50.3 | x | n | x | x
COc1ccc(Cn2c(SCc3ccccc3C)nc3cc(OC)c(OC)cc3c2=N)cc1 | n | n | 48.4 | n | n | 44.2
CCOC(=O)c1cc2ccc(OC(=O)c3ccco3)cc2oc1=O | n | n | n | n | n | n
CCCCCCCCC[n+]1cccc2c3ccccc3ccc21 | n | n | 55.5 | n | n | 18.7
C#CCn1cc(/C=N/Nc2nc3ccccc3[nH]2)c2ccccc21 | 48.6 | n | n | n | 44.8 | n
O=C(N/N=C/c1ccc(-c2ccc(Br)cc2)o1)c1ccc2c(c1)OCO2 | n | n | 21 | n | n | x
CCOc1ccccc1C(=O)Nc1nc2c(s1)C(=O)CC(C)(C)C2 | x | 69 | x | n | x | x
CCc1ccc(S(=O)(=O)/N=C2/C=C(Sc3ncn[nH]3)C(=O)c3ccccc32)cc1 | n | 61.0 | n | n | n | n
Cc1cccc2nc(-c3ccco3)c(Nc3ccccc3)n12 | 34 | n | n | n | 47 | x
C=CCn1c(SCC(=O)c2cccs2)nc2sc(C)c(C)c2c1=O | n | n | n | n | n | n
CC1=NOC(=O)/C1=C\c1ccc2c(c1)OCO2 | n | n | n | n | n | x
Cc1ccc(N(CC(=O)Nc2cccnc2)S(C)(=O)=O)cc1 | x | n | x | n | x | x
COC(=O)Cc1c[nH]c2ccc(OCC(O)CNC(C)C)cc12 (centres undefined) | 88 | n | n | n | 101 | n
SMILES | NPY2 pot ag | PGE2 EP2 inh | NPY-Y1 antag | EP2 modulator | NPY-Y1 PAM-ag | NPY Y2 blocker
CCN(Cc1ccccc1)C(c1ccccn1)c1nnnn1C1CCCCC1 (centres undefined) | n | n | n | 64! | n | n
CC(C)c1nc2ccccc2c2nn(CC(=O)N3CCCCCC3)c(=O)n12 | x | n | x | n | x | x
CC(C)c1nc2ccc(Br)cn2c1NC1CCCC1 | n | n | n | 65 | n | x
Cc1cc2cc(C)c(NCCNC(=O)c3ccccc3C)nc2cc1C | x | n | x | n | x | x
COc1ccc2[nH]c(=O)c(CN(CCN(C)C)C(=S)Nc3cccc(C)c3)cc2c1 | x | n | x | n | x | x
CC(C)NCC(O)COc1cccc2[nH]ccc12 (centres undefined) | 106 | n | n | n | 113 | x
CC(C)[C@H]1CN(Cc2ccco2)CCN1C(=O)N1CCCCC1 | x | x | x | n | x | x
CCOc1ccccc1NC(=O)c1sc(NC(=O)c2ccc(F)cc2)c(C(=O)OC)c1C | x | n | x | n | x | x
CCN(C(=O)CC(C)C)c1nnc(Cn2nnc3ccccc32)s1 | n | n | n | n | n | x
